Source: PubChem (several laboratories)
A selection: hits, their analogues and other compounds. The true share with any hit is near 0.74%.
RGS4-Gao reg: modulators of RGS4 binding to Galphao, primary screen, biochemical, multiplexed bead flow cytometry; binding response (% of control), % at 10 µM; actives lie on both sides; Guanine nucleotide-binding protein G(o) subunit alpha (Homo sapiens), P09471; 220,000 compounds, 0.33% hits; AID 1415, 2008; in the data active means binding response below about 49% or above about 150%; inactive means in between;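 further: fluorescent Galphao activated with aluminum fluoride binding bead-coupled RGS4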
Target sequence (P09471 whole entry, looked up): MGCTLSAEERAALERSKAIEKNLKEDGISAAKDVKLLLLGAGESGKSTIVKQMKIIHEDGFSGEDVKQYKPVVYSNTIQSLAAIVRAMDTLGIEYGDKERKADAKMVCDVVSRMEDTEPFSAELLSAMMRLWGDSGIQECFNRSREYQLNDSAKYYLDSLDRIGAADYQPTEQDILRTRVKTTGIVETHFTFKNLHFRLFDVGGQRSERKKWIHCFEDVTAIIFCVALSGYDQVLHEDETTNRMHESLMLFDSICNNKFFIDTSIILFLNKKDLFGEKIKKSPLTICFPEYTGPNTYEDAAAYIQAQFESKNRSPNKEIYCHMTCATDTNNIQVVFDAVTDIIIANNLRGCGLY
RGS8-Gao: RGS8-Galphao binding modulators, primary screen, biochemical, multiplexed bead flow cytometry; actives lie on both sides; response (percent of control binding), % at 10 µM; 220,000 compounds, 0.34% hits; AID 1423, 2008; in the data active means response below about 60% or above about 140%; inactive means in between;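 further: Galphao activated as the GDP aluminium fluoride complex binding bead-coupled RGS8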
RGS7-Gao reg: RGS7-Galphao binding modulators, primary screen, biochemical, multiplexed bead flow cytometry | Guanine nucleotide-binding protein G(o) subunit alpha (Homo sapiens), P09471 | actives lie on both sides | binding response (% of control), % at 10 µM | 220,000 compounds, 0.35% hits; in the data active means binding response below about 49% or above about 150%; inconclusive means no clear call, values can overlap the other calls; inactive means in between;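 further: fluorescent Galphao held in activated GDP-AlF4 state binding bead-coupled RGS7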
RGS16-Gao HTS: modulators of RGS16 binding to Galphao, primary screen, biochemical, human proteins, multiplexed bead flow cytometry; binding response (% of control), % at 10 µM; Regulator of G-protein signaling 16 (Homo sapiens) + Guanine nucleotide-binding protein …; 220,000 compounds, 0.38% hits; bead-based flow cytometry RGS16-Galphao binding, fluorescence; actives lie on both sides;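 further: Galphao activated by GDP with aluminum fluoride before binding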
Target sequence (O15492 whole entry, looked up): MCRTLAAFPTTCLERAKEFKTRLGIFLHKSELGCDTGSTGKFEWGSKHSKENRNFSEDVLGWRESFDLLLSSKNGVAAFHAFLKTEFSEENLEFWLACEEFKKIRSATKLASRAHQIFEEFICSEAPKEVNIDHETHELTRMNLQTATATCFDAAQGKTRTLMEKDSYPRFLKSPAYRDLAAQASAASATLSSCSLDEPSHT
Target sequence (P09471 whole entry, looked up): as the sequence (P09471 whole entry, looked up) above
Calb biofilm kill: clotrimazole potentiators killing C. albicans biofilm, primary screen, 4-compound mixtures; inhibition, % at 7.6 µM; 120,000 compounds, 0.02% hits; C. albicans biofilm persisters + clotrimazole, fluorescence viability; primary screen in compound mixtures of four per well; AID 1242, 2008;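 active means inhibition above 30.3% in the primary screen of four-compound pools, then above 30% when the compound was retested; inconclusive means passed the primary limit but could not be retested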;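 further: compounds exposed to preformed 24 h biofilms for 48 h; 0% = untreated biofilm control and 100% = clotrimazole plus chlorhexidine kill blank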
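Probe or stimulus – Clotrimazole 50 µg/mL co-treatment · System – C. albicans biofilms · Schedule – 24 h biofilm formation, then 48 h compound exposure, 37 °C · Evaluation – percent inhibition of biofilm viability · Technique – 2-h Alamar Blue fluorescence, 535/590 nm excitation/emission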
RGS4-Gao HTS: modulators of RGS–Galpha-o binding, primary screen, biochemical, multiplexed beads, flow cytometry, RGS4/7/8/16/19. AID 1504, 2009. shares compounds with RGS16-Gao HTS. 1,600 compounds, 99% hits. RGS4–Galpha-o binding response, % at 10 µM. multiplexed bead flow cytometry;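 further: fluorescently labeled Galpha-o bound to GDP with aluminium fluoride binding biotinylated RGS beads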
Avidin counter: disruption of biotin probe capture by avidin, counter-screen for RGS protein interaction modulators, biochemical, flow cytometry, bead-based; 1,700 tested, under 10 active; shares compounds with RGS16-Gao HTS; inhibition, % at 10 µM; streptavidin beads, fluorescein-biotin binding; AID 1783, 2009;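 active means inhibition above 50%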;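 further: median green fluorescence of gated singlet beads compared with DMSO control wells; 0% = DMSO wells and 100% = complete loss of bead fluorescence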
RGS8-Gao single: RGS8-Galphao binding modulators, confirmation, biochemical, multiplexed bead flow cytometry, single concentration | shares compounds with RGS16-Gao HTS | bead-based flow cytometry RGS8-Galphao binding, fluorescence; actives lie on both sides | binding response (% of control), % at 10 µM | 1,700 compounds, 3% hits; in the data active means binding response below about 72% or above about 130%; inactive means in between;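 further: Galphao activated as GDP AlF4 complex before binding bead RGS8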
RGS7-Gao single: RGS7-Galphao binding modulators, confirmation, biochemical, multiplexed bead flow cytometry, single concentration; 1,700 compounds, 7.8% hits; AID 1837, 2009; bead-based flow cytometry RGS7-Galphao binding; actives lie on both sides; response (percent of control binding), % at 10 µM; shares compounds with RGS16-Gao HTS; in the data active means response below about 75% or above about 130%; inactive means in between;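 further: fluorescent Galphao activated with GDP and aluminum fluoride binding bead-coupled RGS7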
RGS16-Gao conf: modulators of RGS16-Galphao protein binding, confirmation, biochemical, single concentration, multiplexed bead flow cytometry | shares compounds with RGS16-Gao HTS | bead-based flow cytometry; actives lie on both sides | response (% of control binding), % at 10 µM | 1,700 compounds, 4% hits; in the data active means response below about 74% or above about 130%; inactive means in between;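 further: Galphao activated as the GDP aluminium fluoride complex binding bead-coupled RGS16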
RGS4-Gao single: modulators of RGS4-Galphao protein binding, confirmation, biochemical, single concentration, multiplexed bead flow cytometry | shares compounds with RGS16-Gao HTS | binding response (% of control), % at 10 µM | 1,700 compounds, 4% hits | actives lie on both sides | AID 1840, 2009; in the data active means binding response below about 74% or above about 130%; inactive means in between
RGS19-Gao conf: regulators of RGS19-Galphao binding, confirmation, biochemical, single point, multiplexed bead flow cytometry. bead-based flow cytometry RGS19-Galphao binding; actives lie on both sides. response (percent of control binding), % at 10 µM. 1,700 compounds, 5% hits. shares compounds with RGS16-Gao HTS; in the data active means response below about 50% or above about 160%; inactive means in between;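 further: 100% = no compound control and 0% = blank background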
* hit, by the source's call; ? = inconclusive; / = no result given; + = active, no number; [ ] = dose if it differs, or a comment. Unless noted, how the calls were made is not given here.

SMILES	RGS4-Gao reg	RGS8-Gao	RGS7-Gao reg	RGS16-Gao HTS	Calb biofilm kill	Avidin counter	RGS8-Gao single	RGS7-Gao single	RGS16-Gao conf	RGS4-Gao single	RGS19-Gao conf	others
COc1cccc(NC(=O)c2ccccc2-c2nc(-c3ccc(F)cc3)no2)c1	/	/	/	/	/	-0.3	100.4	97.3	102.6	102.5	98.4
CCc1nc(SCC(=O)c2ccccc2)c2ccccc2n1	99.9	101.7	100.2	100.0	3.0	/	/	/	/	/	/
O=C(c1ccco1)N1CCN(c2ccc([N+](=O)[O-])c(N3CCOCC3)c2)CC1	42.8*	51.3*	30.9*	50.5	8.4	-1.8	100.1	61.0*	82.6	77.3	65.9
Cc1cn2c(N)c(C=C3C=C(Cl)C(=O)C(Cl)=C3)c(=O)nc2s1	548.7*[activator]	132.8	473.5*[activator]	443.8*[activator]	15.7	20.0	140.8*[activator]	+[activator]	449.0*[activator]	658.7*[activator]	+[activator]
CCOC(=O)CN(C(=O)CSc1nnc(COc2ccc(OC)cc2)n1C)c1ccccc1	96.2	101.7	101.1	101.9	/	/	/	/	/	/	/
O=C(c1cc([N+](=O)[O-])ccc1N1CCOCC1)N1CCCC1	84.5	64.7	86.3	16.2*	17.2	-1.7	100.5	98.2	98.4	102.4	96.7	RGS4-Gao HTS=84.5*
COc1ccc(-n2c(SCC(N)=O)nnc2-c2cccnc2)cc1	106.1	/	102.7	/	16.4	1.2	101.6	101.1	100.2	100.8	96.3
O=Cc1cccn1-c1nccc(-c2ccco2)n1	97.7	98.4	?	98.5	-4.3	/	/	/	/	/	/
CS(=O)(=O)N(CC(=O)Nc1ccc2c(c1)OCCO2)Cc1ccccc1	100.8	100.5	98.2	97.6	/	/	/	/	/	/	/
CCOc1ccc2ncc(C(=O)c3ccc(OC)cc3)c(N3CCN(CC)CC3)c2c1	359.0*[activator]	123.1	308.6*[activator]	284.5*[activator]	11.0	1.0	102.4	101.7	102.9	103.0	73.8
CCn1ncc(C2=NOC(C(=O)Nc3cccc(O)c3)C2)c1C (stereo unspecified)	100.5	100.4	94.9	97.4	13.5	/	/	/	/	/	/
O=C(Nc1ccc2c(c1)OCCO2)c1coc2ccccc2c1=O	101.5	99.2	97.2	98.6	6.7	/	/	/	/	/	/
CC1CCCC(NC(=O)CCCn2c(=O)[nH]c3cc(Cl)ccc3c2=O)C1C (stereo unspecified)	212.4*[activator]	110.1	175.7*[activator]	204.1*[activator]	/	1.0	104.8	102.2	105.3	104.4	107.0
COc1cccc(C(=O)Oc2c(Br)cc(Br)cc2/C=N/NC(=O)c2cc(C)[nH]n2)c1	100.0	94.6	96.2	83.0	2.4	/	/	/	/	/	/
CCOC(=O)Cc1nnc(NC(=O)CSc2nnc3c(n2)[nH]c2ccccc23)s1	107.5	105.6	104.4	111.2	-2.0	/	/	/	/	/	/
Cn1c(=O)c2c(nc(SCCN3CCOCC3)n2Cc2ccccc2Cl)n(C)c1=O	100.9	101.2	103.2	102.8	/	/	/	/	/	/	/
CC(C)(C)OC(=O)N1CCC(c2cc(=O)n3[nH]c(-c4ccc(Cl)cc4)cc3n2)CC1	32.5*	47.2*	44.4*	6.2	/	-1.5	101.8	95.4	100.6	98.7	88.3
CCN1CC(CN(C)Cc2cn(-c3ccc(C)cc3)nc2-c2cccc(C)c2)CC1=O (stereo unspecified)	93.8	99.8	98.6	99.6	5.0	/	/	/	/	/	/
COc1ccc(N(CC(=O)Nc2cc([N+](=O)[O-])ccc2C)S(C)(=O)=O)cc1OC	105.5	103.4	?	105.3	15.8	/	/	/	/	/	/
C/C(=N/NC(=O)Cc1cccn1C)c1ccccc1	70.6	46.7*	45.7*	48.7	/	-0.1	100.9	93.9	101.6	100.2	92.0	RGS4-Gao HTS=70.6*
Cc1ccc(N=Nc2ccc(O)c3ncccc23)cc1	67.8	70.7	65.0	10.1*	12.7	-4.0	101.6	95.7	106.0	96.1	84.4	RGS4-Gao HTS=67.8*
O=C(CSc1nc(Cc2ccccc2)nc2ccccc12)c1ccc2c(c1)OCCO2	97.6	99.4	102.2	96.3	/	/	/	/	/	/	/
CC12CN(NC(=O)c3ccccc3F)C3(C#N)CC1CCC23C (stereo unspecified)	104.1	105.2	99.0	110.0	4.2	/	/	/	/	/	/
N#CC1=C(N)N(c2ccccc2)C2=C(C(=O)CCC2)C1c1ccsc1 (stereo unspecified)	96.0	84.6	94.8	16.1*	/	1.4	102.2	103.3	103.0	108.0	104.7	RGS4-Gao HTS=96.0*
COc1ccc(Oc2c(O)c3ccccc3n(C)c2=O)cc1	9.1*	9.0*	16.8*	-92.1	11.0	-3.0	98.7	97.3	97.4	97.2	100.6
C=CCSc1nnc(NC(=O)c2cccc(S(=O)(=O)N3CCOCC3)c2)s1	98.9	102.8	98.6	98.4	/	/	/	/	/	/	/
Cc1nn(-c2ccccc2)c(N)c1Sc1ccccc1[N+](=O)[O-]	94.1	97.5	96.7	96.7	8.1	/	/	/	/	/	/
